Experimental data as given in article PMC8851455 (ACS Omega, 2022).
Like-named read-outs stand apart in the source and are kept apart here.

Assays:
chicken fetal liver = assay: TBARs level; format: in vivo; conditions: higher dose (0.5 mM: 450–500 μg/kg)
chicken embryo = assay: Chicken embryonic assay; format: in vivo; conditions: egg injection, day 18
S. typhimurium TA100 = assay: Ames test, strain TA100; format: cell-based, Salmonella typhimurium
[1] = tested on: S. typhimurium tester strains (TA98, TA100, and TA102); assay: Ames test, overall over three strains; format: cell-based, Salmonella typhimurium; conditions: 5 × 10^–5 to 50 pmol/plate, with or without S9
S. typhimurium = conditions: at 12.1 to 147.8 nmol/plate; cited from earlier work
S. typhimurium TA98 = assay: Ames test, strain TA98; format: cell-based, Salmonella typhimurium
MCF-7 cells [2] = conditions: at 0.001–1 μM when tested from 0.001 to 50 μM; cited from earlier work
MCF-7 cells [3] = assay: MCF-7 cell proliferation assay; format: cell-based, human
Outline: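 MCF-7 cells exposed to test compound or E2 at six concentrations from 10–12 to 10–7 M in EA-free medium. Proliferation read as MTT product absorbance at 570 nm. Three independent trials, each in triplicate. % RME2 = 100 × (OD test − OD VC)/(max OD E2 − OD VC). EC50 from curve fitting. EEF = EC50 of E2/EC50 of sample. One-way ANOVA with Dunnett's test versus E2 at each concentration.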

[4] = higher dose (0.5 mM: 450–500 μg/kg; E2 0.1 mM: 91 μg/kg)
[5] = lower dose (0.05 mM: 45–50 μg/kg; E2 0.01 mM: 9.1 μg/kg)
[6] = TA100 +S9, 5 × 10^–2 pmol/plate
[7] = TA100 +S9, 5 × 10^–3 pmol/plate
[8] = TA100 +S9, 5 × 10^–4 pmol/plate
[9] = TA100 +S9, 5 × 10^–5 pmol/plate
[10] = TA100 -S9, 5 × 10^–2 pmol/plate
[11] = TA100 -S9, 5 × 10^–3 pmol/plate
[12] = TA100 -S9, 5 × 10^–4 pmol/plate
[13] = TA100 -S9, 5 × 10^–5 pmol/plate
[14] = TA102 +S9, 5 × 10^–2 pmol/plate
[15] = TA102 +S9, 5 × 10^–3 pmol/plate
[16] = TA102 +S9, 5 × 10^–4 pmol/plate
[17] = TA102 +S9, 5 × 10^–5 pmol/plate
[18] = TA102 -S9, 5 × 10^–3 pmol/plate
[19] = TA102 -S9, 5 × 10^–4 pmol/plate
[20] = TA102 -S9, 5 × 10^–5 pmol/plate

## O=c1c(O)c(-c2ccc(O)c(O)c2)oc2cc(O)cc(O)c12 [quercetin]
Chicken fetal liver
  TBARs value: 62.48 nmol/g
Chicken embryo; [4]
  LSI (liver somatic index): 1.85 ± 0.21%
  REEW (ratio of embryo to egg weight): 0.43 ± 0.057
  mortality rate: 12.5%
  number of dead chicken embryo: 1
  weights: embryo: 24.06 ± 2.35 g
  weights: heart: 0.21 ± 0.05 g
  weights: liver: 0.44 ± 0.01 g
Chicken embryo; [5]
  LSI (liver somatic index): 2.52 ± 0.34%
  REEW (ratio of embryo to egg weight): 0.41 ± 0.035
  malformation rate: 0.0%
  mortality rate: 25.0%
  number of dead chicken embryo: 2
  number of malformation chicken embryo: 0
  weights: embryo: 22.11 ± 2.26 g
  weights: heart: 0.20 ± 0.02 g
  weights: liver: 0.56 ± 0.13 g
S. typhimurium TA100; TA100 +S9, 0.5 pmol/plate
  MI: 1.2
  number of revertants/plate (M ± SD): 398 ± 8 revertants/plate
S. typhimurium TA100; TA100 +S9, 5 pmol/plate
  MI: 1.2
  number of revertants/plate (M ± SD): 386 ± 12 revertants/plate
S. typhimurium TA100; TA100 +S9, 50 pmol/plate
  MI: 1.1
  number of revertants/plate (M ± SD): 369 ± 12 revertants/plate
S. typhimurium TA100; [6]
  MI: 1.1
  number of revertants/plate (M ± SD): 366 ± 14 revertants/plate
S. typhimurium TA100; [7]
  MI: 1.1
  number of revertants/plate (M ± SD): 367 ± 5 revertants/plate
S. typhimurium TA100; [8]
  MI: 1.1
  number of revertants/plate (M ± SD): 349 ± 8 revertants/plate
S. typhimurium TA100; [9]
  MI: 1.1
  number of revertants/plate (M ± SD): 358 ± 14 revertants/plate
S. typhimurium TA100; TA100 -S9, 0.5 pmol/plate
  MI: 1.0
  number of revertants/plate (M ± SD): 105 ± 11 revertants/plate
S. typhimurium TA100; TA100 -S9, 5 pmol/plate
  MI: 1.0
  number of revertants/plate (M ± SD): 104 ± 8 revertants/plate
S. typhimurium TA100; TA100 -S9, 50 pmol/plate
  MI: 0.9
  number of revertants/plate (M ± SD): 88 ± 8 revertants/plate
S. typhimurium TA100; [10]
  MI: 1.1
  number of revertants/plate (M ± SD): 113 ± 6 revertants/plate
S. typhimurium TA100; [11]
  MI: 1.0
  number of revertants/plate (M ± SD): 103 ± 7 revertants/plate
S. typhimurium TA100; [12]
  MI: 1.0
  number of revertants/plate (M ± SD): 98 ± 7 revertants/plate
S. typhimurium TA100; [13]
  MI: 1.0
  number of revertants/plate (M ± SD): 97 ± 4 revertants/plate
[1]
  Ames test outcome (signs of mutagenicity): signs of mutagenicity
S. typhimurium
  mutagenicity in TA98, TA100, and TA102: showed mutagenicity
S. typhimurium TA98; TA98 +S9, 0.5 pmol/plate
  MI: 1.1
  number of revertants/plate (M ± SD): 25 ± 13 revertants/plate
S. typhimurium TA98; TA98 +S9, 5 pmol/plate
  MI: 0.8
  number of revertants/plate (M ± SD): 19 ± 10 revertants/plate
S. typhimurium TA98; TA98 +S9, 50 pmol/plate
  MI: 0.8
  number of revertants/plate (M ± SD): 18 ± 13 revertants/plate
S. typhimurium TA98; TA98 +S9, 5 × 10^–2 pmol/plate
  MI: 1.0
  number of revertants/plate (M ± SD): 23 ± 17 revertants/plate
S. typhimurium TA98; TA98 +S9, 5 × 10^–3 pmol/plate
  MI: 1.2
  number of revertants/plate (M ± SD): 27 ± 16 revertants/plate
S. typhimurium TA98; TA98 +S9, 5 × 10^–4 pmol/plate
  MI: 0.8
  number of revertants/plate (M ± SD): 18 ± 13 revertants/plate
S. typhimurium TA98; TA98 +S9, 5 × 10^–5 pmol/plate
  MI: 0.7
  number of revertants/plate (M ± SD): 17 ± 8 revertants/plate
S. typhimurium TA98; TA98 -S9, 0.5 pmol/plate
  MI: 1.3
  number of revertants/plate (M ± SD): 28 ± 1 revertants/plate
S. typhimurium TA98; TA98 -S9, 5 pmol/plate
  MI: 1.2
  number of revertants/plate (M ± SD): 27 ± 11 revertants/plate
S. typhimurium TA98; TA98 -S9, 50 pmol/plate
  MI: 1.3
  number of revertants/plate (M ± SD): 30 ± 2 revertants/plate
S. typhimurium TA98; TA98 -S9, 5 × 10^–2 pmol/plate
  MI: 0.8
  number of revertants/plate (M ± SD): 19 ± 6 revertants/plate
S. typhimurium TA98; TA98 -S9, 5 × 10^–3 pmol/plate
  MI: 1.4
  number of revertants/plate (M ± SD): 31 ± 6 revertants/plate
S. typhimurium TA98; TA98 -S9, 5 × 10^–4 pmol/plate
  MI: 1.2
  number of revertants/plate (M ± SD): 27 ± 3 revertants/plate
S. typhimurium TA98; TA98 -S9, 5 × 10^–5 pmol/plate
  MI: 1.1
  number of revertants/plate (M ± SD): 25 ± 2 revertants/plate
MCF-7 cells [2]
  cell proliferation in the MCF-7 cells: < 120%
MCF-7 cells [3]; all test concentrations except 10^–11 M, VC + 3 SD = 18%
  % RME2, no detectable EA: < 18%
MCF-7 cells [3]; highest % RME2 (relative maximum % E2) in test range 10^–12–10^–7 M
  max % RME2: 22%
S. typhimurium TA102; TA102 +S9, 0.5 pmol/plate
  MI: 1.1
  number of revertants/plate (M ± SD): 326 ± 19 revertants/plate
S. typhimurium TA102; TA102 +S9, 5 pmol/plate
  MI: 0.9
  number of revertants/plate (M ± SD): 279 ± 21 revertants/plate
S. typhimurium TA102; TA102 +S9, 50 pmol/plate
  MI: 1.0
  number of revertants/plate (M ± SD): 310 ± 31 revertants/plate
S. typhimurium TA102; [14]
  MI: 1.1
  number of revertants/plate (M ± SD): 337 ± 7 revertants/plate
S. typhimurium TA102; [15]
  MI: 1.2
  number of revertants/plate (M ± SD): 369 ± 13 revertants/plate
S. typhimurium TA102; [16]
  MI: 1.0
  number of revertants/plate (M ± SD): 312 ± 16 revertants/plate
S. typhimurium TA102; [17]
  MI: 0.9
  number of revertants/plate (M ± SD): 291 ± 11 revertants/plate
S. typhimurium TA102; TA102 -S9, 0.5 pmol/plate
  MI: 1.0
  number of revertants/plate (M ± SD): 267 ± 23 revertants/plate
S. typhimurium TA102; TA102 -S9, 5 pmol/plate
  MI: 1.2
  number of revertants/plate (M ± SD): 312 ± 13 revertants/plate
S. typhimurium TA102; TA102 -S9, 50 pmol/plate
  MI: 1.4
  number of revertants/plate (M ± SD): 347 ± 10 revertants/plate
S. typhimurium TA102; [18]
  MI: 1.3
  number of revertants/plate (M ± SD): 325 ± 10 revertants/plate
S. typhimurium TA102; [19]
  MI: 1.2
  number of revertants/plate (M ± SD): 301 ± 16 revertants/plate
S. typhimurium TA102; [20]
  MI: 1.1
  number of revertants/plate (M ± SD): 284 ± 15 revertants/plate
